# Test results taken from ChEMBL document CHEMBL1128702, “Structure-activity relationships of the antimalarial agent artemisinin. 2. Effect of heteroatom substitution at O-11: synthesis and bioassay of N-alkyl-11-aza-9-desmethylartemisinins” (J Med Chem, 1995).
# Assays:
# Homo sapiens [1] = species: Homo sapiens; experiment: Relative potency was determined in vitro in paratized human whole blood against […]strain of Plasmodium falciparum in University of mississippi using parasite lactate dehydrogenase assay; assay type: functional
# How it was run: (§1)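 P. falciparum W-2 and D-6 tested at University of Mississippi by Makler parasite lactate dehydrogenase assay: pLDH reduces APAD to APADH (human RBC LDH does so only slowly); APADH detected colorimetrically via nitroblue tetrazolium reduction to blue formazan. Relative potencies derived as for the Walter Reed assay.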
# Plasmodium falciparum [2] = experiment: Relative potency was determined in vitro in paratized human whole blood against drug resistant strain of Plasmodium falciparum strain-Indochina(W-2)
# Plasmodium falciparum [3] = experiment: Relative potency was determined in vitro in paratized human whole blood against drug resistant strain of Plasmodium falciparum strain-Sierra Leone(D-6)
# Homo sapiens [4] = species: Homo sapiens; experiment: Relative potency was determined in vitro in paratized human whole blood against […]strain of Plasmodium falciparum in WR(Walter Reed) army institute of research; assay type: functional
# Homo sapiens [5] = species: Homo sapiens; experiment: Relative potency was determined in vitro in paratized human whole blood against chloroquine sensitive (D-6) strain of Plasmodium falciparum in University of mississippi using parasite lactate dehydrogenase assay; assay type: functional; how it was run: as §1
# [6] = Partition coefficient (logP); assay type: physicochemical; conditions: octanol/water
# How it was run: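 log P measured by literature procedures using standard values, also calculated with CLOGP; UV detection at 330 nm for ketone standards and 216 nm for artemisinin derivatives; samples run in triplicate.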
Compound,Relative potency (Homo sapiens [1]),Relative potency (Plasmodium falciparum [2]),Relative potency (Plasmodium falciparum [3]),Relative potency (Homo sapiens [4]),Relative potency (Homo sapiens [5]),logP [6]
C[C@@H]1CC[C@H]2CC(=O)N(Cc3ccccc3)C3O[C@@]4(C)CC[C@@H]1[C@]32OO4 (stereo partly drawn),252%,217%,189%,217%,146%,
C[C@@H]1CC[C@H]2CC(=O)N(Cc3ccc(Cl)cc3)C3O[C@@]4(C)CC[C@@H]1[C@]32OO4 (stereo partly drawn),311%,69%,111%,69%,128%,3.96
C[C@@H]1CC[C@H]2CC(=O)N(CCCCCC(=O)O)C3O[C@@]4(C)CC[C@@H]1[C@]32OO4 (stereo partly drawn),,2%,12%,,,
C[C@@H]1CC[C@H]2CC(=O)N(CCN(C)C)C3O[C@@]4(C)CC[C@@H]1[C@]32OO4 (stereo partly drawn),,,37%,,,
C[C@@H]1CC[C@H]2CC(=O)N(CCc3ccccc3)C3O[C@@]4(C)CC[C@@H]1[C@]32OO4 (stereo partly drawn),204%,143%,197%,143%,187%,3.5
CC(C)CN1C(=O)C[C@@H]2CC[C@@H](C)[C@@H]3CC[C@@]4(C)OO[C@@]23C1O4 (stereo partly drawn),227%,105%,145%,105%,155%,3.01
C[C@@H]1CC[C@H]2CC(=O)N(CC(=O)O)C3O[C@@]4(C)CC[C@@H]1[C@]32OO4 (stereo partly drawn),,,6%,,,1.69
CC(C)CCN1C(=O)C[C@@H]2CC[C@@H](C)[C@@H]3CC[C@@]4(C)OO[C@@]23C1O4 (stereo partly drawn),,92%,149%,,,3.54
CCCN1C(=O)C[C@@H]2CC[C@@H](C)[C@@H]3CC[C@@]4(C)OO[C@@]23C1O4 (stereo partly drawn),,111%,75%,,,2.61
C[C@@H]1CC[C@H]2CC(=O)N(CCCc3ccccc3)C3O[C@@]4(C)CC[C@@H]1[C@]32OO4 (stereo partly drawn),281%,105%,205%,105%,147%,4.03
C[C@@H]1CC[C@H]2CC(=O)N(C)C3O[C@@]4(C)CC[C@@H]1[C@]32OO4 (stereo partly drawn),,500%,213%,,,1.55
CCCCCN1C(=O)C[C@@H]2CC[C@@H](C)[C@@H]3CC[C@@]4(C)OO[C@@]23C1O4 (stereo partly drawn),,63%,110%,,,3.67
C[C@@H]1CC[C@H]2[C@@H](C)C(=O)O[C@@H]3O[C@@]4(C)CC[C@@H]1[C@]32OO4 [ARTEMISININ],,100%,100%,,,
